Measured values: ChEMBL document CHEMBL4043182, “On the synthesis of quinone-based BODIPY hybrids: New insights on antitumor activity and mechanism of action in cancer cells” (Bioorg Med Chem Lett, 2017)
Activity calls are given as the source filed them. The calls are words filed in the database; no cut-off is given here.

Legend:
[1] = Selective index, ratio of IC50 for mouse L929 cells to IC50 for human SW620 cells
How it was run: (§1)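 Selectivity index is the ratio of the IC50 in a non-cancer murine line (V79 or L929) to the IC50 in the cancer line. […] MTT was 0.5 mg/mL for 3 h, formazan dissolved in DMSO and read at 595 nm as % of control. IC50s were derived by nonlinear regression; triplicate, at least three repeats.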

PC-3 [2] = test: Antiproliferative activity against human PC3 cells after 72 hrs by MTT assay; type: functional, cell-based; settings: PC-3, 72 h
How it was run: (§2)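 MTT reduction: cancer lines plated at 0.7×10^5 to 0.3×10^6 cells/well, V79 and L929 fibroblasts at 0.5×10^5 cells/well. Compounds in DMSO (0.1%) were given for 24 h at 0.04–40.92 µM or 72 h at 0.04–8.19 µM. Fresh medium with 0.5 mg/mL MTT was added for 3 h, then formazan was dissolved in DMSO and read at 595 nm as % of control. IC50 came from nonlinear regression with 95% CI. Doxorubicin (0.001–1.06 µM) was the positive control. Triplicate, ≥3 repeats.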

V79 = test: Antiproliferative activity against chinese hamster V79 cells after 72 hrs by MTT assay; type: cell-based; settings: Cricetulus griseus, V79, 72 h; how it was run: as §2
[3] = Selective index, ratio of IC50 for chinese hamster V79 cells to IC50 for human MDA-MB-435 cells; how it was run: as §1
[4] = Selectivity index, ratio of IC50 for mouse L929 cells to IC50 for human SF295 cells; type: functional; how it was run: as §1
MDA-MB-435 = test: Antiproliferative activity against human MDA-MB-435 cells after 72 hrs by MTT assay; type: functional, cell-based; settings: MDA-MB-435, 72 h; how it was run: as §2
HCT-116 [5] = test: Antiproliferative activity against human HCT116 cells after 72 hrs by MTT assay; type: functional, cell-based; settings: HCT-116, 72 h; how it was run: as §2
HCT-116 [6] = test: Induction of oxidative stress in human HCT116 cells assessed as total GSSG levels at 5 uM treated 24 hrs post NAC addition measured after 24 hrs by spectrophotometric analysis (reference value: 1.19 +/- 0.37 microg/mg); type: functional
SF-295 [7] = test: Induction of oxidative stress in human SF295 cells assessed as GSH to GSSG ratio at 5 uM after 24 hrs by spectrophotometric analysis (reference value: 2.34 +/- 0.56 microg/mg); type: functional
PC-3 [8] = test: Induction of oxidative stress in human PC3 cells assessed as GSH to GSSG ratio at 5 uM after 24 hrs by spectrophotometric analysis (reference value: 2.69 +/- 0.21 microg/mg); type: functional
L929 [9] = test: Induction of oxidative stress in mouse L929 cells assessed as GSH to GSSG ratio at 5 uM treated 24 hrs post NAC addition measured after 24 hrs by spectrophotometric analysis (reference value: 3.55 +/- 0.51 microg/mg); type: cell-based; settings: l929, 24 h
How it was run: (§3)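 Cells were pretreated 24 h with 5 mM NAC, then exposed 24 h to test compound at 5 µM. Controls received 0.1% DMSO. Extracts were prepared by sonication and HClO4 precipitation, then neutralized with KOH. Total glutathione was read by DTNB/glutathione reductase/NADPH rate at 412 nm. GSSG was measured after 4-vinylpyridine (0.1%, 1 h, RT) and GSH derived by difference. Values are normalized to protein, triplicates, three independent runs.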

PC-3 [10] = test: Induction of oxidative stress in human PC3 cells assessed as GSH to GSSG ratio at 5 uM treated 24 hrs post NAC addition measured after 24 hrs by spectrophotometric analysis (reference value: 2.69 +/- 0.21 microg/mg); type: functional; how it was run: as §3
L929 [11] = test: Induction of oxidative stress in mouse L929 cells assessed as total GSH levels at 5 uM treated 24 hrs post NAC addition measured after 24 hrs by spectrophotometric analysis (reference value: 3.76 +/- 0.51 microg/mg); type: cell-based; settings: l929, 24 h
HCT-116 [12] = test: Induction of lipid peroxidation in human HCT116 cells assessed as increase in MDA levels at 2.5 to 10 uM after 24 hrs in absence of NAC by TBARS assay; type: functional, cell-based
How it was run: (§4)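 TBARS: cells were exposed 24 h, with or without 24 h prior 5 mM NAC, and lysed in Tris-HCl. Lysate was heated with TCA/0.25 M HCl and 6.7 mg/mL TBA for 15 min at 100 °C, centrifuged, and read at 532 nm. Hydrolyzed tetramethoxypropane served as standard, with values normalized to protein. H2O2 (10 µM) was the positive control. Three independent experiments in triplicate; ANOVA/Tukey.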

SF-295 [13] = test: Induction of oxidative stress in human SF295 cells assessed as total GSH levels at 5 uM after 24 hrs by spectrophotometric analysis (reference value: 3.16 +/- 0.21 microg/mg); type: functional
PC-3 [14] = test: Induction of oxidative stress in human PC3 cells assessed as total GSH levels at 5 uM after 24 hrs by spectrophotometric analysis (reference value: 3.04 +/- 0.51 microg/mg); type: functional
HCT-116 [15] = test: Cytotoxicity against human HCT116 cells after 24 hrs in presence of GSH-OEt by MTT assay; type: functional, cell-based; settings: HCT-116, 24 h
How it was run: (§5)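 24 h MTT exposure (0.04–40.92 µM in 0.1% DMSO), with or without co-treatment with GSH ethyl ester (15 mM) to gauge the ROS contribution. MTT was 0.5 mg/mL for 3 h, with formazan dissolved in DMSO and absorbance at 595 nm expressed as % of control. Triplicate, repeated at least three times.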

SF-295 [16] = test: Geno-toxicity in human SF295 cells assessed as induction of DNA damage at 2.5 to 10 uM treated 24 hrs post NAC addition measured after 24 hrs by alkaline comet assay; type: functional, cell-based
How it was run: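 Alkaline comet assay after 24 h at 2.5, 5 and 10 µM, with or without 24 h pretreatment with 5 mM NAC. Cells were trypsinized and embedded in 0.75% low-melting agarose, then lysed at pH 10, 4 °C, ≥1 h. DNA was unwound 20 min at pH >13 and electrophoresed 20 min at 25 V, 300 mA (0.86 V/cm), then stained with ethidium bromide. 100 cells (2 slides) were scored in classes 0–4 for a damage index. Mean ± SEM, three independent experiments in triplicate.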

PC-3 [17] = test: Cytotoxicity against human PC3 cells after 24 hrs in presence of GSH-OEt by MTT assay; type: functional, cell-based; settings: PC-3, 24 h; how it was run: as §5
L929 [18] = test: Induction of lipid peroxidation in mouse L929 cells assessed as increase in MDA levels at 2.5 to 10 uM treated 24 hrs post NAC addition measured after 24 hrs by TBARS assay; type: cell-based; settings: l929, 24 h; how it was run: as §4
L929 [19] = test: Induction of oxidative stress in mouse L929 cells assessed as total intracellular thiol levels at 5 uM treated 24 hrs post NAC addition measured after 24 hrs by spectrophotometric analysis (reference value: 4.87 +/- 0.25 microg/mg); type: cell-based; settings: l929, 24 h

Question: Which Ratio IC50 [1] does the source give for `CC1(C)OC2=C(C(=O)C(=O)c3ccccc32)C1n1cc(CNC2=[N+]3C(=C(c4ccccc4)c4ccc(Cl)n4[B-]3(F)F)C=C2)nn1` (stereo unspecified) here?
Answer: 1.4

Question: What about the IC50 (PC-3 [2]) of the same compound?
Answer: 380 nM

Question: What about the IC50 (V79) of the same compound?
Answer: 650 nM

Question: And the Ratio IC50 [3]?
Answer: 0.8

Question: And the “Ratio IC50” value [4]?
Answer: 3

Question: And the IC50 (MDA-MB-435)?
Answer: 810 nM

Question: What about the IC50 (HCT-116 [5]) of the same compound?
Answer: 320 nM

Question: What about the Activity (HCT-116 [6]) of the same compound?
Answer: 1.38 µg/mg

Question: And the Activity (SF-295 [7])?
Answer: 0.39 µg/mg

Question: And the Activity (PC-3 [8])?
Answer: 0.37 µg/mg

Question: What about the Activity (L929 [9]) of the same compound?
Answer: 3.08 µg/mg

Question: What about the Activity (PC-3 [10]) of the same compound?
Answer: 2.88 µg/mg

Question: And the Activity (L929 [11])?
Answer: 3.89 µg/mg

Question: And the Activity (HCT-116 [12])?
Answer: Active

Question: And the Activity (SF-295 [13])?
Answer: 1.31 µg/mg

Question: And the Activity (PC-3 [14])?
Answer: 1.35 µg/mg

Question: And the IC50 (HCT-116 [15])?
Answer: 14200 nM

Question: What about the Activity (SF-295 [16]) of the same compound?
Answer: Active

Question: What about the IC50 (PC-3 [17]) of the same compound?
Answer: 15800 nM

Question: And the Activity (L929 [18])?
Answer: Non-Toxic

Question: What about the Activity (L929 [19]) of the same compound?
Answer: 5.21 µg/mg
